The values below come from ChEMBL document CHEMBL4673261, “Saturated Hydroxy Fatty Acids Exhibit a Cell Growth Inhibitory Activity and Suppress the Cytokine-Induced β-Cell Apoptosis” (J Med Chem, 2020).

The source made the active and inactive calls. No cut-off for these calls is given here.

Data set [1] in a line: (§1) Protection against IL1beta/IFNgamma-induced cell death in […] cells assessed as reduction in cell death at 10 uM preincubated for 1 hr followed by IL1beta/IFNgamma addition and measured after 16 hrs by TUNEL assay relative to control. The following applies: time 17 hrs. The data set is classed as functional. Set-up: scale not given: the % may be the effect or the level left. Put shortly:
(§2)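 INS-1 insulinoma cells grown in RPMI (10% fetal calf serum, 2 mM glutamine, 10 mM HEPES, 1 mM pyruvate) at 37 °C, 5% CO2 to ~70% confluency. Pretreated 1 h with the hydroxy fatty acid in DMSO (final 0.10%), then IL-1β 20 ng/mL + IFNγ 200 ng/mL for 16 h. Cells were cytospun, PFA-fixed and permeabilised, then TUNEL/DAPI stained. Apoptotic cells counted as % of total, ≥3 fields per slide, 3–5 independent experiments.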

The subject of data set [2] is Caco-2. Description: Antiproliferative activity against human Caco2 cells assessed as reduction in cell growth after 72 hrs by MTT assay. In kind it is functional, cell-based. The conditions noted are these: Caco-2, 72 h. In a few lines: (§3)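 Cells were switched after 24 h to medium containing compound, diluted from a 10 mM DMSO stock to a final 0.5% DMSO, with vehicle controls. Exposure was 72 h, then MTT (0.25 mg/mL final) for 3 h. Formazan was dissolved in DMSO and read at 570 nm minus 690 nm background. Triplicate wells were normalised to DMSO as 100%. IC50 came from dose-response curves over at least six experiments.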
In general terms: Formazan colour is commonly taken as a measure of viable cells.

Data set [3] deals with A549. Put plainly: Induction of apoptosis in human A549 cells assessed as increase in activated caspase-3 at 50 uM measured after 72 hrs by DAPI and immunostaining based assay. In kind it is functional, cell-based. In a few lines:
(§4)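 A549 cells (DMEM, 4.5 g/L glucose, 10% heat-inactivated FBS) were grown on poly-L-lysine-coated coverslips and exposed to 50 μM or DMSO vehicle for 72 h. They were fixed in 4% PFA and blocked with 5% FBS/0.1% Triton X-100. Staining was rabbit anti-phospho-histone H3 or anti-cleaved caspase-3 overnight at 4 °C, then Alexa488 secondary and DAPI. Read-out was % positive nuclei over DAPI, n = 8 fields.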

Data set [4] deals with A549. Description: Reduction in STAT3 mRNA level in human A549 cells at 50 uM by RT-qPCR analysis. In kind it is functional, cell-based. In a few lines:
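STAT3 mRNA in DMSO- versus compound-treated A549 cells was measured by quantitative real-time RT-PCR, normalised to β-actin mRNA.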
On the technique in general: In qPCR the cycle at which signal appears reflects the starting amount.

Data set [5] has as its system A549. Put plainly: Cell cycle arrest in human A549 cells assessed as reduction in histone H3 phosphorylation at 50 uM measured after 72 hrs by DAPI and immunostaining based assay. The data set is classed as functional. Put shortly:
as §4

Data set [6] can be described thus: Toxicity in […] assessed as induction of apoptotic cell death at 1 to 10 uM measured after 1 hr by TUNEL assay. The data set is classed as cell-based. The following applies: ins1, 10 µM; dose 1-10 µM. In a few lines:
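INS-1 cells (RPMI, 10% FCS, 10 mM HEPES, 1 mM pyruvate, 37 °C, 5% CO2) were grown to ~70% confluency. They were pretreated 1 h with 1 or 10 μM (final DMSO 0.10%), then given vehicle or IL-1β 20 ng/mL + IFNγ 200 ng/mL for 16 h. Cells were cytospun, PFA-fixed, permeabilised, TUNEL-stained and DAPI-counterstained. Result was % TUNEL-positive nuclei from ≥3 fields per slide, 3–5 independent experiments, mean ± SEM.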

Data set [7] relates to SF-268. Description: Antiproliferative activity against human SF-268 cells assessed as reduction in cell growth after 72 hrs by MTT assay. The data set is classed as functional, cell-based. The following applies: SF-268, 72 h. Put shortly:
as §3

Data set [8] deals with Signal transducer and activator of transcription 3 (Homo sapiens) (UniProt P40763). Description: Down regulation of STAT3 phosphorylation in human A549 cells at 50 uM by Western blot analysis. In kind it is cell-based. In a few lines:
(§5)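 Treated and untreated A549 cells were lysed in RIPA and spun at 17,000g for 15 min at 4 °C. 35 μg protein was run on SDS-PAGE and transferred to nitrocellulose, then blocked with 5% BSA in TBS-0.1% Tween 20. Probes were anti-phospho-STAT3 (1:1000), anti-STAT3 (1:1000) and anti-β-actin (1:20,000) overnight at 4 °C, then secondary for 1.30 h. Relative protein expression was quantified.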
(In western blotting, separated proteins are transferred to a membrane and probed.)

Data set [9] has as its system INS1. Description: (§6) Protection against IL1beta/IFNgamma-induced cell death in […] cells assessed as reduction in cell death at 1 uM preincubated for 1 hr followed by IL1beta/IFNgamma addition and measured after 16 hrs by TUNEL assay relative to control. The data set is classed as functional. The conditions noted are these: Rattus norvegicus, time 17.0 hrs. Put shortly:
as §2

The subject of data set [10] is A549. Put plainly: Antiproliferative activity against human A549 cells assessed as reduction in cell growth after 72 hrs by MTT assay. The data set is classed as functional, cell-based. The following applies: A549, 72 h. In a few lines:
as §3

Data set [11] concerns A549. Description: Reduction in total STAT3 expression in human A549 cells at 50 uM by Western blot analysis. The data set is classed as functional, cell-based. In a few lines:
as §5

For data set [12], the system named is U-87 MG. Description: Antiproliferative activity against human U-87 MG cells assessed as reduction in cell growth after 72 hrs by MTT assay. In kind it is functional, cell-based. The conditions noted are these: U-87MG ATCC. Put shortly: as §3
Data set [13] has as its system INS1. The description is as §1. The data set is classed as functional. The following applies: Rattus norvegicus, time 17.0 hrs. Put shortly:
as §2

Data set [14] in a line: as §6. In kind it is functional. The arrangement: scale not given: the % may be the effect or the level left. The conditions noted are these: time 17 hrs. In a few lines:
as §2

Data set [15] relates to Caco-2. Description: Antiproliferative activity against human Caco2 cells assessed as reduction in cell growth at 10 to 100 uM after 72 hrs by MTT assay. The data set is classed as functional, cell-based. The following applies: dose 10-100 µM. Put shortly: as §3
The subject of data set [16] is A549. Description: Antiproliferative activity against human A549 cells assessed as reduction in cell growth at 10 to 100 uM after 72 hrs by MTT assay. In kind it is functional, cell-based. The conditions noted are these: dose 10-100 µM. In a few lines: as §3
Data set [17] concerns SF-268. Description: Antiproliferative activity against human SF-268 cells assessed as reduction in cell growth at 10 to 100 uM after 72 hrs by MTT assay. In kind it is functional, cell-based. The conditions noted are these: dose 10-100 µM. In a few lines:
as §3

Signal transducer and activator of transcription 3 (Homo sapiens), sequence (P40763 whole entry): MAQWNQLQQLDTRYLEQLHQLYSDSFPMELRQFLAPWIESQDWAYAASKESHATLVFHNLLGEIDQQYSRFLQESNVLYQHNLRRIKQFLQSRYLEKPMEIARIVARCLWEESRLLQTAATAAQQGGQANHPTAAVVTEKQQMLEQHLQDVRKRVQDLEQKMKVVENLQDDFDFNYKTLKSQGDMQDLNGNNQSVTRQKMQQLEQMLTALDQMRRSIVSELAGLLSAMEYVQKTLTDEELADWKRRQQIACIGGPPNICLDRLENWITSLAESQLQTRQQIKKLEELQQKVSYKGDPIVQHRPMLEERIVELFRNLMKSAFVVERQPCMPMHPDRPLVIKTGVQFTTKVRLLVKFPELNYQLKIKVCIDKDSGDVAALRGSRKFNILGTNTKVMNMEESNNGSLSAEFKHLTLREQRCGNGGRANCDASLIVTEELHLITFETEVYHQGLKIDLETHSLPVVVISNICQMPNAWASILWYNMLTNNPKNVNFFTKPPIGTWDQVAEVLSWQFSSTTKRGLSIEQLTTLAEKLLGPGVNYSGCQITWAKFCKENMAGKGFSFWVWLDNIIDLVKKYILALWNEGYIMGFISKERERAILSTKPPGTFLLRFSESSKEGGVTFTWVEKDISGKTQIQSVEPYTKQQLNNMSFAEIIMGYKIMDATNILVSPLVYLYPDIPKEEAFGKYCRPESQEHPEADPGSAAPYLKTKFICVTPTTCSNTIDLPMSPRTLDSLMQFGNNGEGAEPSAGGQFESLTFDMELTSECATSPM

Regarding `CCCCCCCCCCC[C@@H](O)CCCCCC(=O)O`, the Activity in data set [1] was 95%; in data set [6], “Non-Toxic”. Besides, the results for the IC50 in [2], in data set [7] and in data set [10] were 37 µM, 27 µM and 38 µM, respectively. The outcome in [3], in data set [9] and in data set [12] was inactive. Further, the outcome in data set [4], in data set [5], in data set [8] and in [11] was Active.
`CCCCCCCCCCC[C@H](O)CCCCCC(=O)O`: the result in data set [13], in data set [9] and in data set [12] was inactive. Also, the IC50 in data set [2] came to 50 µM; in [7], 47 µM; in data set [10], 50 µM. Besides, the Activity result in data set [6] is reported as “Non-Toxic”.
As to `CCCCCCCCC[C@@H](O)CCCCCC(=O)O`, the IC50 worked out at 42 µM in [2] and 49 µM in data set [10]. For the same compound, the result in [12] was inactive.
For `CCCCCCCCC[C@H](O)CCCCCCCC(=O)O`, the figures for the Activity in [1], in data set [6] and in data set [14] were 68%, “Non-Toxic” and 40%, respectively.
For `CCCCCCCCCCCCCCCC(=O)OC(CCCCCCCCCCC)CCCCCC(=O)O` (centres undefined), the outcome in data set [13], in [15], in data set [16] and in data set [17] was inactive.
For `CCCCCCCCCCCCCCCC(=O)O`, the result in data set [15], in data set [16] and in data set [17] was inactive.
For the compound `CCCCCCCC/C=C\CCCCCCCC(=O)OC(CCCCCCCCC)CCCCCCCC(=O)O` (centres undefined), the result in data set [15], in data set [16] and in [17] was inactive.
Regarding `CCCCCCCCCCCCCCCC(=O)OC(CCCCCCCCC)CCCCCCCC(=O)O` (centres undefined), the outcome in data set [15], in data set [16] and in [17] was inactive.
On to `CCCCCCCCC[C@@H](O)CCCCCCCC(=O)O`, for which the Activity in data set [1] is on record as 73%; in data set [6], “Non-Toxic”; in [14] it was 40%. For the same compound, the outcome in data set [3] was inactive. For the same compound, in data set [5], the result was Active.
With `CCCCCCCCC[C@H](O)CCCCCC(=O)O`, the IC50 stood at 50 µM in data set [2] and 55 µM in data set [10]. Further, the result in [12] was inactive.
For the compound `CCCCCCCCCCCCCCCCCC(=O)O`, the result in [15], in [16] and in data set [17] was inactive.

The term IC50 denotes the midpoint of a concentration-inhibition curve.
